# Test results taken from PubChem BioAssay AID1217 (Sanford-Burnham Center for Chemical Genomics, 2008).
# Hit rate of the full screen: of about 190,000 compounds, about 1,300 (0.68%) were called active.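 Rule for the calls: active = primary screen inhibition at 20 µM above a set limit (cut at about 50% in these data); inactive = the rest.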 For the sample, actives were picked, then their nearest neighbours and some compounds at random.
# System: diaphorase (Clostridium kluyveri)
# Assay: diaphorase inhibitors and chemical oxidizers, primary screen, counter-screen for diaphorase-coupled primary assays, biochemical, uHTS, resorufin fluorescence (AID 1217);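 note: plate controls were DMSO with full reaction for no effect and wells lacking NADH for full effect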
# Conditions: diaphorase resazurin-to-resorufin fluorescence, NADH, 16 min; at 20 µM; stronger effect = higher value; bacterial (C. kluyveri) enzyme, not human
# In short: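 Test system: Clostridium kluyveri diaphorase enzyme / Quantity: diaphorase at 0.14 U/mL in enzyme working solution / Incubation: 16-min room-temperature incubation before reading / Benchmarks: NADH-free wells as positive control, DMSO-only neutral wells / Signal: resorufin fluorescence 544/590 nm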
row,Compound,inhibition
1,COc1ccc(-c2cc(C3CCN(c4ncccc4[N+](=O)[O-])CC3)[nH]n2)cc1,52.2% (active)
2,O=C(CSc1nc2ccccc2[nH]1)Nc1nc(-c2ccccc2)c(-c2ccccc2)o1,12.3% (inactive)
3,CCOc1ccc(-n2c(O)c(/C=N/Nc3nc(C)cc(C)n3)c3ccccc3c2=O)cc1,-1.1% (inactive)
4,Cc1cccc(C2c3[nH]c4ccccc4c3CCN2C(=O)c2cc(-c3cccn3C)n[nH]2)n1 (configuration not stated),37% (inactive)
5,Cc1nc(-c2ccc(Cl)cc2)sc1C(=O)CBr,52.6% (active)
6,Cn1cnnc1SCc1nnc(-c2ccccc2Br)o1,4.8% (inactive)
7,CC(=O)n1cc([C@H]2C=C(C(=O)N3CCOCC3)O[C@@H](OCc3ccc(CO)cc3)C2)c2ccccc21,-0.6% (inactive)
8,CCOC(=O)C1=NOC(Cn2cc(C(C)=O)c(=O)[nH]c2=O)C1 (configuration not stated),2.6% (inactive)
9,Cc1cc(C)c(C#N)c(SCc2[nH]nc3c2C(c2ccccc2)C(C#N)=C(N)O3)n1 (configuration not stated),53% (active)
10,CC(C)(C)c1csc(NC2=NS(=O)(=O)c3ccccc32)n1,15.4% (inactive)
11,COc1ccc(C[C@H]2CN3C(=NC[C@H]3C)N2CCNC(=O)CCC2CCCCC2)cc1,0.9% (inactive)
12,FC(F)(F)c1cccc(N/N=C/c2ccccc2)c1,23.2% (inactive)
13,COc1ccc2c(c1)C(C)=CC(C)(C)N2C(=O)Nc1ccccc1,74.3% (active)
14,COc1cccc(NC(=S)N(Cc2ccc(C)cc2)Cc2ccccn2)c1,3.1% (inactive)
15,Cc1cc(C)c2c(-n3cccc3)c(NC(=O)OCc3ccccc3)sc2n1,18.4% (inactive)
16,COc1ccc(S(=O)(=O)Nc2ccc(O)c(Sc3nc4ccccc4s3)c2)cc1,24.7% (inactive)
17,O=C(N/N=C/c1ccc2c(c1)OCO2)C(=O)N1CCCC1,-1.9% (inactive)
18,CCOc1ccc(-c2n[nH]c(=S)n2/N=C/c2cc3c(cc2[N+](=O)[O-])OCO3)cc1,41.6% (inactive)
19,O=c1[nH]n2c(=O)c3c([nH]c2c1N=Nc1ccccc1)CCC3,20.3% (inactive)
20,Cc1ccc(NC(=O)c2sccc2C)cc1[N+](=O)[O-],12.8% (inactive)
21,COc1ccc(N2CCN(CCCNC(=O)C3CCN(S(=O)(=O)N4CCOCC4)CC3)CC2)cc1,0.3% (inactive)

row,Compound,inhibition
1,O=C(COC(=O)/C=C/c1cccc(Cl)c1)NCCc1ccccc1,8% (inactive)
2,CCCn1c(C)cc(C(=O)COC(=O)c2c(C)nn(-c3ccccc3)c2C)c1C,18.9% (inactive)
3,Cc1cc(C)cc(OCc2nnc(SCC(=O)Nc3ccccc3)o2)c1,8.2% (inactive)
4,CCN(CC)S(=O)(=O)c1cccc(-c2n[nH]c(=S)n2/N=C/c2ccc(C(=O)OC)cc2)c1,66.5% (active)
5,CCN(CC)c1ccc2cc(C(N)=O)/c(=N\NC(=O)c3ccncc3)oc2c1,25% (inactive)
6,COc1ccc(OC)c(Nc2nc(-c3ccc(O)c(O)c3)cs2)c1,57.4% (active)
7,S=C(Nc1ccc2c(c1)OCO2)N1CCCC1,3.4% (inactive)
8,COc1ccc(CC(NC(C)=O)C(=O)NC2CCN(C(=O)c3ccc(OC)c(OC)c3)CC2)cc1OC (configuration not stated),10.9% (inactive)
9,CCn1c(=O)cc(O)c2ccccc21,8.6% (inactive)
10,CCOc1cccc(C(=O)Nc2cccnc2)c1,-6.7% (inactive)
11,COCCNC(=O)Nc1ccc2nc(-c3ccco3)c(-c3ccco3)nc2c1,70.2% (active)
12,C/C(=N\N1CCN(Cc2ccc(C)cc2)CC1)c1ccco1,3.3% (inactive)
13,CCOc1ccc2[nH]c(=O)c(C(c3nnnn3CCOC)N3CCOCC3)cc2c1 (configuration not stated),5.8% (inactive)
14,CCOc1ccc(-n2c(O)c(/C=N/Nc3nnc(C)c(=O)[nH]3)c3ccccc3c2=O)cc1,89.8% (active)
15,Cc1ccc(S(=O)(=O)N(C)C)cc1NC(=O)/C=C/c1cccs1,15.5% (inactive)
16,CCCCCC(=O)NC(=S)NNC(=O)c1ccc([N+](=O)[O-])cc1,54.7% (active)
17,CCc1ccc(C2C(C#N)=C(N)Oc3n[nH]c(CC(=O)OC)c32)cc1 (configuration not stated),4% (inactive)
18,CC(=O)n1cc([C@@H]2C=C(C(=O)N3CCN(Cc4ccc5c(c4)OCO5)CC3)O[C@H](OCc3ccc(CO)cc3)C2)c2ccccc21,53.6% (active)
19,Brc1cc(/C=N/n2cnnc2)oc1Br,-5.6% (inactive)
20,CCOc1ccccc1Nc1ccc(C(=O)O)cc1[N+](=O)[O-],9.2% (inactive)
21,CC(Sc1nc2c([nH]c3ccccc32)c(=O)n1C)c1ccccc1 (configuration not stated),2.9% (inactive)

row,Compound,inhibition
1,CN1CCN(CC(=O)Nc2cccc([N+](=O)[O-])c2)CC1,12% (inactive)
2,COc1cccc(CC2(CO)CCCN(Cc3nc(-c4cccs4)oc3C)C2)c1 (configuration not stated),17.2% (inactive)
3,Cc1cccc(N2CCC(NCc3c(C(=O)N4CCCCC4)nc4c(C)cccn34)CC2)c1,-5.4% (inactive)
4,Cc1cccc(NC(=S)NCCc2ccc(F)cc2)c1C,1.1% (inactive)
5,COc1ccc(NS(=O)(=O)c2cc(NC(=O)CC(=O)c3ccc([N+](=O)[O-])cc3)ccc2C)cc1,-19.9% (inactive)
6,c1cnn(-c2cc(N3CCOCC3)ncn2)c1,15.6% (inactive)
7,COc1ccc(C(=O)Nc2cccnc2)cc1C(=O)Nc1cccnc1,-17.7% (inactive)
8,COc1ccc(C(=O)NC(=S)NNC(=O)CCc2ccccc2)cc1,54% (active)
9,COc1cc(N/C=C2\CC(=O)NC(C)=C2C#N)cc(OC)c1OC,51.1% (active)
10,O=C(CCc1ccccc1)NNC(=O)c1ccc(Br)cc1,-5.7% (inactive)
11,Cc1coc(C)c1C(=O)CC1(O)C(=O)N(C)c2ccc(Cl)cc21 (configuration not stated),51.4% (active)
12,CN(C(=O)CSc1nnc(Nc2ccccc2)s1)C1CCS(=O)(=O)C1 (configuration not stated),15% (inactive)
13,Cc1coc2c(O)cc3c(c12)OC1(N2CCCCC2)C(=O)NCCCC31 (configuration not stated),56.1% (active)
14,CN(Cc1cc2cc(F)ccc2[nH]1)Cc1nc(-c2cnccn2)no1,15.3% (inactive)
15,CC(=O)C1=C(O)C(=O)N(c2cccnc2)C1c1ccc([N+](=O)[O-])cc1 (configuration not stated),9.5% (inactive)
16,CCc1cc(C(N)=O)c(NC(=O)c2ccc(OC)cc2)s1,21.1% (inactive)
17,Cc1ccc(SCC(=O)c2sc(-c3ccccc3)nc2C)cc1,20.1% (inactive)
18,NC(=O)Cc1ccc2sc(-c3ccccc3)nc2c1,12.5% (inactive)
19,CCc1ccc(NC2Nc3cc(C)nn3S2)cc1 (configuration not stated),8.9% (inactive)
20,CN1CCN(C(=O)C2=C[C@H](c3ccc4c(c3)OCO4)C[C@H](OCc3ccc(CO)cc3)O2)CC1,5.9% (inactive)
